Measured values: ChEMBL document CHEMBL2390955, “Synthesis of novel strobilurin-pyrimidine derivatives and their antiproliferative activity against human cancer cell lines” (Bioorg Med Chem Lett, 2013)

What was measured:
HL-60 [1] = test: Cytotoxicity against human HL60 cells assessed as growth inhibition by MTT assay; type: functional, cell-based
In short: (§1)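 Growth inhibition of EC9706, HL60, MCF-7 or SMMC7721 human cancer cells measured by MTT assay, with the IC50 reported as the potency value.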

A549 [2] = test: Cytotoxicity against human A549 cells assessed as growth inhibition by SRB assay; type: functional, cell-based
In short: (§2)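 A549 growth inhibition measured by sulforhodamine B (SRB) staining, with the IC50 reported as the potency value.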

MCF7 = test: Cytotoxicity against human MCF7 cells assessed as growth inhibition by MTT assay; type: functional, cell-based; in short: as §1
[3] = Cytotoxicity against human EC9706 cells assessed as growth inhibition by MTT assay; type: functional, cell-based; in short: as §1
SMMC-7721 = test: Cytotoxicity against human SMMC7721 cells assessed as growth inhibition by MTT assay; type: functional, cell-based; in short: as §1
HL-60 [4] = test: Ratio of doxorubicin IC50 to compound IC50 for human HL60 cells; type: functional
HL-60 [5] = test: Cytotoxicity against human HL60 cells assessed as growth inhibition; type: functional, cell-based; in short: as §1
A549 [6] = test: Cytotoxicity against human A549 cells assessed as growth inhibition; type: functional, cell-based; in short: as §2

Compound	IC50 (HL-60 [1]) [µM]	IC50 (A549 [2]) [µM]	also measured
CO/C=C(/C(=O)OC)c1ccccc1COc1cc(C(F)(F)F)nc(Nc2ccc(Cl)cc2)n1	19	1.3	–
CO/C=C(/C(=O)OC)c1ccccc1COc1cc(C(F)(F)F)nc(Nc2ccc(Cl)cc2F)n1	2.7	1.3	–
CO/C=C(/C(=O)OC)c1ccccc1COc1cc(C(F)(F)F)nc(Nc2ccc(F)cc2F)n1	4.8	1	–
CO/C=C(/C(=O)OC)c1ccccc1COc1cc(C(F)(F)F)nc(Nc2c(F)cccc2F)n1	12.1	41.4	–
CO/C=C(/C(=O)OC)c1ccccc1COc1cc(C(F)(F)F)nc(Nc2ccc(F)c(F)c2F)n1	13.6	1	–
CNc1nc(OCc2ccccc2/C(=C\OC)C(=O)OC)cc(C(F)(F)F)n1	76.7	93.7	–
CCNc1nc(OCc2ccccc2/C(=C\OC)C(=O)OC)cc(C(F)(F)F)n1	0.3	3.2	–
CO/C=C(/C(=O)OC)c1ccccc1COc1cc(C(F)(F)F)nc(N(C)C)n1	11.1	6	–
CCN(CC)c1nc(OCc2ccccc2/C(=C\OC)C(=O)OC)cc(C(F)(F)F)n1	15	17.9	–
CO/C=C(/C(=O)OC)c1ccccc1COc1cc(C(F)(F)F)nc(NC(C)C)n1	3.4	9.8	–
CO/C=C(/C(=O)OC)c1ccccc1COc1cc(C(F)(F)F)nc(NC2CC2)n1	6.5	10	–
CO/C=C(/C(=O)OC)c1ccccc1COc1cc(C(F)(F)F)nc(N2CCCCC2)n1	51.6	4.9	–
CO/C=C(/C(=O)OC)c1ccccc1COc1nc(Nc2ccccc2)nc(C(F)(F)F)c1C	0.7	7.4	–
CO/C=C(/C(=O)OC)c1ccccc1COc1nc(Nc2ccc(Cl)cc2)nc(C(F)(F)F)c1C	0.7	5.5	–
CO/C=C(/C(=O)OC)c1ccccc1COc1nc(Nc2ccc(Cl)cc2Cl)nc(C(F)(F)F)c1C	2.9	0.4	IC50 (MCF7): 14.2 µM; IC50 [3]: 0.44 µM; IC50 (SMMC-7721): 4.6 µM
CO/C=C(/C(=O)OC)c1ccccc1COc1nc(Nc2ccc(F)cc2F)nc(C(F)(F)F)c1C	0.0034	3.1	Ratio IC50 (HL-60 [4]): 24
CO/C=C(/C(=O)OC)c1ccccc1COc1nc(Nc2ccc(F)c(F)c2F)nc(C(F)(F)F)c1C	0.8	5	–
CO/C=C(/C(=O)OC)c1ccccc1COc1cc(C(F)(F)F)nc(OC(C)C)n1	6.9	9.8	–
CO/C=C(/C(=O)OC)c1ccccc1COc1cc(C(F)(F)F)nc(Nc2ccccc2)n1	3.3	3	IC50 (HL-60 [5]): 3.3 µM; IC50 (A549 [6]): 3 µM
COc1cccc2c1C(=O)c1c(O)c3c(c(O)c1C2=O)C[C@@](O)(C(=O)CO)C[C@@H]3O[C@H]1C[C@H](N)[C@H](O)[C@H](C)O1 [DOXORUBICIN]	0.082	0.5	–
CO/C=C(/C(=O)OC)c1ccccc1COc1cc(C(F)(F)F)nc(Nc2ccc(Cl)cc2Cl)n1 [SYP-11277]	> 100	> 100	–
